# Data as given in PubChem BioAssay.
# Active and inactive are the calls of the source.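 How the source made its calls, unless noted: active means GFP response above 150% of the DMSO level; inconclusive means fewer than 70 events counted for a yeast strain; inactive means the rest.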
# Tests used:
# [1] = hit retest on RPL19A-GFP reporter strain – cell-based, S. cerevisiae, flow cytometry, cherry picks, mother/daughter gates, confirmation (AID 2270;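 active means GFP response below 50% of the DMSO control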); details: 3 h, at 10 µM, stronger effect = lower value, 100 = same GFP as DMSO wells
# [2] = yeast TOR pathway reporter LAP4-GFP change – cell-based, cherry picks, flow cytometry, mother/daughter gates, confirmation (AID 2271;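 active means GFP response above 150% of the DMSO control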;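 further: ratio of sample to DMSO plate mean so 100% equals DMSO level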); details: S. cerevisiae LAP4-GFP strain, 3 h, at 10 µM, stronger effect = higher value, 100 means same as DMSO control
# Method in brief: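 System: Alexa 633-stained baker's yeast GFP-fusion strain; quantity: 0.2 OD600 cells; timing: compound exposure 3 h at 30 °C, end-over-end rotation; detection: HT flow cytometry, GFP fluorescence channel; measure: per-gate (all, mother, daughter) GFP response vs DMSO; control set: DMSO-only negative wells, rapamycin 400 ng/mL positive wells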
# [3] = TOR pathway reporter MEP2-GFP, retest of hits – S. cerevisiae, flow cytometry GFP, cherry picks, confirmation (AID 2272;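 active means GFP response above 150% of the DMSO control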;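 further: ratio of well signal to plate DMSO mean so 100% equals DMSO level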); details: S. cerevisiae MEP2-GFP strain, 3 h, at 10 µM, stronger effect = higher value
# [4] = yeast AGP1-GFP fluorescence change, single-dose – cell-based, flow cytometry, S. cerevisiae, cherry picks, confirmation (AID 2273);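 further: median GFP channel fluorescence over the whole cell population gate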; details: S. cerevisiae AGP1-GFP strain, 3 h, at 10 µM
# [5] = TOR pathway CIT2 reporter hit retest – S. cerevisiae, GFP fusion, cherry picks, mother/daughter gates, confirmation (AID 2274); details: S. cerevisiae CIT2-GFP strain, flow cytometry, 3 h, at 10 µM, stronger effect = higher value
# [6] = measured here: daughter cell gate
# [7] = measured here: mother cell gate
# [8] = measured here: daughter cell gate response
# [9] = measured here: mother cell gate response
Compound,GFP response vs DMSO [1],"GFP response vs DMSO [1, 6] [%]","GFP response vs DMSO [1, 7] [%]",GFP response relative to DMSO [2],"GFP response relative to DMSO [2, 8] [%]","GFP response relative to DMSO [2, 9] [%]",GFP response vs DMSO [3],"GFP response, % of DMSO [4]","GFP response, % of DMSO [5]","GFP response, % of DMSO [5, 6] [%]","GFP response, % of DMSO [5, 7] [%]"
O=C(Nc1nccs1)C(c1ccccc1)N1CCCCC1 (stereo not drawn),103% (inactive),100,104,93.1% (inactive),94.2,93.1,103% (inactive),101% (inactive),94.4% (inactive),92,94.4
CN(Cc1ccccc1)S(=O)(=O)c1ccc(C(=O)Nc2nnc(C3CC3)o2)cc1,103% (inactive),102,105,98.2% (inactive),99.1,97.3,96.8% (inactive),99.2% (inactive),102% (inactive),103,102
COc1cccc2c1Oc1ncccc1N(C(=O)CCC(=O)NCc1ccccc1)C2,99.2% (inactive),98.1,101,97% (inactive),95.9,97.3,103% (inactive),102% (inactive),98.8% (inactive),99.2,98.1
COc1ccc(-c2nnc(NC(=O)c3ccc(S(=O)(=O)N4COCC4(C)C)cc3)o2)cc1,96.5% (inactive),98.1,94,95.3% (inactive),92.9,97.4,103% (inactive),103% (inactive),98.6% (inactive),99.3,98.2
COC(=O)C1=C(C)NC(C)=C(C(=O)OC)C1c1ccc(OC(=O)c2oc3ccccc3c2C)c(OC)c1,98.8% (inactive),98.1,98.8,90% (inactive),90.4,89.9,98.8% (inactive),103% (inactive),103% (inactive),102,104
O=C1ON=C(c2ccccc2)/C1=C/c1ccco1,95.8% (inactive),86.4,85.2,169% (active),137,161,141% (inactive),89.2% (inactive),83.5% (inactive),92.7,70
Cc1ccc(C2CC(c3cccs3)=NN2S(=O)(=O)c2ccc(C)cc2)cc1 (stereo not drawn),101% (inactive),100,102,98.2% (inactive),97.5,97.3,109% (inactive),99% (inactive),98.8% (inactive),97.4,98.1
CCOc1cc(/C=C2\C(=N)N3N=C(S(=O)(=O)CC)SC3=NC2=O)ccc1OC(=O)c1ccco1,104% (inactive),104,105,89% (inactive),92.5,90.1,104% (inactive),100% (inactive),115% (inactive),113,113
Cc1ccc(S(=O)(=O)N(CC(=O)Nc2cccnc2)c2ccccc2C)cc1,104% (inactive),100,105,97% (inactive),95.9,97.3,105% (inactive),98.6% (inactive),94.4% (inactive),92,94.4
Cc1cc(N2CCCCC2)n2nc(C)c(-c3ccccc3)c2n1,99.7% (inactive),97.3,100,95% (inactive),97.2,96.2,97.8% (inactive),95% (inactive),97.8% (inactive),96.5,97.7
Clc1ccc(C2=NNC(=NCc3ccccc3)SC2)cc1,95.6% (inactive),94.6,86.8,97.9% (inactive),97.6,98.3,98.3% (inactive),93.9% (inactive),99.7% (inactive),101,98.5
Cc1ccc(NC(=S)N(CCCN2CCOCC2)Cc2cccs2)c(C)c1,97.6% (inactive),97.8,97.9,102% (inactive),104,101,99.5% (inactive),96% (inactive),99.3% (inactive),100,98
O=C(O)c1ccccc1C(=O)N1CCN(c2cccc(Cl)c2)CC1,97.2% (inactive),97,98.1,100% (inactive),97.9,96.5,97.5% (inactive),95.4% (inactive),96.4% (inactive),98.3,95.6
CCN(Cc1ccccc1)S(=O)(=O)c1ccc(C(=O)Nc2nnc(C3CC3)o2)cc1,98% (inactive),97,98.6,106% (inactive),105,104,99.5% (inactive),96.9% (inactive),99.3% (inactive),100,96.8
O=C(CN1CCN(Cc2ccccc2Cl)C1=O)NC1CCCCCCC1,98.2% (inactive),98.6,99.7,96.7% (inactive),97.6,95.1,100% (inactive),99.7% (inactive),107% (inactive),106,104
COCCCN1C(=O)C2C(C(=O)Nc3cc(C)cc(C)c3)C3C=CC2(O3)C1C(=O)NC1CCCCC1 (stereo not drawn),100% (inactive),101,101,95% (inactive),100,98.3,102% (inactive),96.7% (inactive),112% (inactive),105,114
Cc1noc2ncnc(Sc3ccc(Br)cc3)c12,97.2% (inactive),94.2,94.7,137% (inactive),133,135,103% (inactive),98.8% (inactive),108% (inactive),106,105

Compound,GFP response vs DMSO [1],"GFP response vs DMSO [1, 6] [%]","GFP response vs DMSO [1, 7] [%]",GFP response relative to DMSO [2],"GFP response relative to DMSO [2, 8] [%]","GFP response relative to DMSO [2, 9] [%]",GFP response vs DMSO [3],"GFP response, % of DMSO [4]","GFP response, % of DMSO [5]","GFP response, % of DMSO [5, 6] [%]","GFP response, % of DMSO [5, 7] [%]"
O=C(O)C1CCC(NSc2ccccc2[N+](=O)[O-])CC1 (stereo not drawn),98.2% (inactive),95.9,95.2,145% (inactive),133,157,96.8% (inactive),101% (inactive),97.3% (inactive),99.2,94.4
Cc1cccc(/C(N)=N/OC(=O)C23CC4CC(CC(C4)C2)C3)c1,102% (inactive),101,101,113% (inactive),108,119,108% (inactive),85% (inactive),123% (inactive),111,127
CCCc1[nH]nc2c1C1(C(=O)N(C(C)C)c3ccccc31)C(C#N)=C(N)O2 (stereo not drawn),98.2% (inactive),99.8,98.2,96.5% (inactive),104,96.4,106% (inactive),99.1% (inactive),98.6% (inactive),101,99.3
CCn1c2ccccc2c2cc(/C=N/n3cn[nH]c3=S)ccc21,93.6% (inactive),91.6,93.3,139% (inactive),128,141,97.2% (inactive),94.3% (inactive),87.5% (inactive),86.9,84.8
N#C/C(C(=O)Nc1ccc(Cl)cc1)=C(/S)Nc1ccccc1,98.8% (inactive),98.9,99.3,105% (inactive),104,104,101% (inactive),100% (inactive),105% (inactive),105,105
Cc1cccn2c(=O)c(/C=C(\C#N)C(=O)NC3CCS(=O)(=O)C3)c(N3CCC(C(N)=O)CC3)nc12 (stereo not drawn),101% (inactive),98.6,102,98.2% (inactive),97.5,98.4,99% (inactive),89.7% (inactive),97.3% (inactive),97.4,96.8
Cc1ccccc1C(=O)Nc1cccc(N)c1,99% (inactive),98.6,98.6,93.1% (inactive),94.2,94.1,101% (inactive),105% (inactive),97.3% (inactive),95.6,96.8
COc1ccc(-c2nc(-c3ccccc3OC)no2)cc1OC,100% (inactive),98.8,98.6,102% (inactive),99.1,104,105% (inactive),91.8% (inactive),94.4% (inactive),95.6,93.2
Cn1cc([N+](=O)[O-])c(C(=O)Nc2nc(-c3ccc(Cl)cc3)cs2)n1,97.8% (inactive),97,96.5,102% (inactive),97.5,102,106% (inactive),95.5% (inactive),100% (inactive),97.6,99.3
Cc1noc(/C=C/c2ccccn2)c1[N+](=O)[O-],95.6% (inactive),96.1,90.8,139% (inactive),132,142,99% (inactive),96.7% (inactive),90.1% (inactive),97.4,84.6
Cc1ccnc(N2C(=O)c3cccc4c([N+](=O)[O-])ccc(c34)C2=O)c1,102% (inactive),101,95,182% (active),177,178,318% (active),123% (inactive),177% (active),159,164
CCc1ccc2c(c1)/C(=C/C(=O)c1cccs1)C(=O)N2,94.9% (inactive),94.7,87.7,178% (active),156,171,100% (inactive),104% (inactive),91.3% (inactive),91.5,84.8
CCN(CC)C(=O)c1ccc(-c2cccs2)s1,95.4% (inactive),94.6,96.4,107% (inactive),106,108,94.1% (inactive),99.9% (inactive),98.3% (inactive),97.2,97.3
COc1ccc(NC(=O)COC(=O)c2ccco2)c([N+](=O)[O-])c1,99.5% (inactive),98.5,96.7,103% (inactive),99.3,102,108% (inactive),98.9% (inactive),99.3% (inactive),92.7,98
CCCc1nnc(NC(=O)c2nc(S(=O)(=O)Cc3ccc(C)cc3)ncc2Cl)s1,98.9% (inactive),97.6,94,106% (inactive),102,104,103% (inactive),103% (inactive),112% (inactive),106,108
COC(=O)Nc1c(-c2ccccc2)nc2ccccn12,99.4% (inactive),98.1,98.9,107% (inactive),106,105,98.3% (inactive),93.7% (inactive),101% (inactive),99.1,101
